Screening results as filed in PubChem.
Exocytosis inh: LAMP-1 surface exposure blockers, TALL-104 cells – cell-based, flow cytometry, MLPCN library, primary screen | TALL-104 LAMP-1 surface exposure; cells stimulated with thapsigargin and PMA | inhibition, % at 10 µM | 360,000 compounds, 0.66% hits | AID 651702, 2012;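 active = inhibition above about 55%, limit read from the data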
V-ATPase pHluor: regulators of yeast V-ATPase proton pumping, primary screen, pHLuorin cytosolic pH fluorescence. 350,000 compounds, 0.37% hits. S. cerevisiae. AID 504577, 2011. response, % at 10 µM; in the data active = response mostly above about 7.3%, no sharp cut-off; inactive = mostly below about 5.4%; note: actives read high
T cell HTS: modulators of CD8 T cell-vesicle binding, primary screen, mouse 2C CD8+ T cells, flow cytometry. 330,000 compounds, 0.068% hits. response (vesicle binding), % at 7 µM. 2C CD8+ T cell-vesicle binding; hits give low values. AID 2052, 2009;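 active = response, share of CD8 T cells binding vesicles, and their 90th percentile fluorescence all below set limits, cut at about 80% in these data, passing the limit was not always enough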;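 note: values below 100% mean blocked vesicle binding to the CD8+ T cells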
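material = purified 2C TCR transgenic mouse naive CD8+ T cells | controls = Unloaded micro-vesicles (low), QL9 vesicles with 0.7% DMSO (high) | detection = cytometric PE anti-B7-1 and Alexa647 anti-CD8 signals after 1% paraformaldehyde fixation | incubation = binding step 1.5 h, 37 °C, antibody labelling 20 min, ice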
B2AR ag: beta2AR agonists driving receptor internalization, primary screen, cell-based, FAP fluorogen, flow cytometry. response, % (test concentration not listed). 340,000 compounds, 0.43% hits. AID 504454, 2011. Am2.2-beta2AR cells. Beta-2 adrenergic receptor (Homo sapiens), P07550;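 active = response above a set limit, near 3 SD of response in nonfluorescent compounds, cut at about 42% in these data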
Target sequence (P07550 whole entry, looked up): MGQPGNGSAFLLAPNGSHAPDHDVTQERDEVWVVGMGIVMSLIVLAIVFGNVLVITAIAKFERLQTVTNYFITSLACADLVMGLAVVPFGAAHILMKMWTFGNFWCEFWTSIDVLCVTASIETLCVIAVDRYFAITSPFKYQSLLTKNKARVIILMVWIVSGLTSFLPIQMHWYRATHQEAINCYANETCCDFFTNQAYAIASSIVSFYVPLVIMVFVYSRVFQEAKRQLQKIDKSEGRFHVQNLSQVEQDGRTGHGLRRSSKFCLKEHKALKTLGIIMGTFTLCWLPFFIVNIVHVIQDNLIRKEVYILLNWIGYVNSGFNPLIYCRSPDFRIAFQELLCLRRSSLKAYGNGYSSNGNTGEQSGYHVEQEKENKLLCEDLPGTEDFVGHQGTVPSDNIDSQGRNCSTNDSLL
MPTP block: mitochondrial permeability transition pore inhibitors, primary screen, biochemical, isolated mouse mitochondria, absorbance. Ca2+ swelling absorbance, 30 min. inhibition, % at 10 µM. 360,000 compounds, 1.4% hits. AID 602449, 2012;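 active = inhibition of 50% or more, scaled per plate between neutral and stimulator controls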;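 note: 0% = DMSO wells given calcium and 100% = 1 mM EGTA wells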
rCAG binder: binders of r(CAG) RNA repeats, primary screen, biochemical, fluorescence | r(CAG) RNA repeat, TO-PRO-1 dye displacement fluorescence | inhibition, % at 3 µM | 370,000 compounds, 1.3% hits | AID 651821, 2012;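 active = inhibition above the plate cutoff, the mean of all test compounds on that plate plus 3 SD, cut at about 35% in these data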;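 note: 0% = DMSO alone and 100% = 100 µM mitoxantrone as full dye displacement; higher means more dye released from RNA so lower well fluorescence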
Granule exo CP1: inhibitors of lytic granule exocytosis, confirmation, TALL-104 cells, flow cytometry, Cherry Pick01. LAMP-1 externalization; stimulated with PMA plus thapsigargin. shares compounds with Exocytosis inh. 1,500 compounds, 11% hits. AID 651954, 2012. inhibition, % at 10 µM; in the data active = inhibition above about 60%;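 note: 0% = stimulated vehicle wells and 100% = unstimulated wells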
* hit, by the source's call; i = inactive; / = no result given. Shown are actives, neighbours in structure and some others; about 3.8% of the full set was active somewhere.

SMILES | Exocytosis inh | V-ATPase pHluor | T cell HTS | B2AR ag | MPTP block | rCAG binder | Granule exo CP1
Oc1cc(Br)ccc1C=Nc1ccc(N2CCCCC2)cc1 | 64.8* | 3.7 | 306.5 | 6.2 | 0.0 | 3.8 | -3.4
COc1cccc(-c2nc(NC3CCCC3)c3ccccc3n2)c1O | 77.9* | -1.5 | 575.8 | 26.7 | 1.1 | 20.6 | 0.4
Cc1ccc(NC(=O)CSc2nnc(-c3cccnc3)s2)cc1 | -3.4 | 1.9 | 174.4 | -9.2 | 0.3 | -0.3 | /
COC(=O)[C@]12C[C@H](CC(=O)NCCCCc3ccccc3)C(=O)N(CCC3=CCCCC3)C1=C[C@H](C(C)(C)C)O[C@@H]2C | / | / | / | / | / | 0.9 | /
Oc1cc(OCc2ccccc2)ccc1-c1[nH]ncc1-c1ccccc1 | 100.1* | -2.5 | 144.3 | 3.9 | 19.6 | 8.1 | 16.1
Cc1cccc(NC(=O)Nc2ccc(S(N)(=O)=O)cc2)c1 | -5.9 | -2.2 | 585.2 | 8.6 | -1.1 | 4.1 | /
COC(=O)c1c(NC(=O)CSc2nnc(CNc3ccc(Cl)cc3)o2)sc(C)c1C | 91.7* | 1.7 | 266.9 | 7.8 | 0.9 | 7.9 | -2.8
Nc1ccc(-c2nc3ccc(N)cc3o2)cc1 | 63.2* | -2.1 | 320.0 | -9.0 | -1.0 | 3.8 | -3.2
CCOC(=O)c1nnn2c1nc(N(CC)CC)c1ccccc12 | 74.1* | 2.2 | 272.1 | 1.2 | 1.0 | -4.4 | -11.6
CNc1ccccc(C(=O)/C=C/c2ccccc2OC)c1=O | -0.6 | -0.7 | 134.8 | -1.4 | 0.6 | 25.6 | /
COCc1[nH]nc2c1C(c1ccccc1)NC2=O (configuration not stated) | / | / | / | / | / | 2.1 | /
CCOC(=O)C1(CCOc2ccccc2)CCN(Cc2ccc(OCCO)cc2)CC1 | 37.8 | 4.5 | 134.2 | 2.9 | 1.3 | -5.8 | /
O=C(CCn1nnc(-c2cccs2)n1)NCc1ccco1 | / | / | / | / | / | 0.0 | /
CCCCCCCn1c2c(c(=N)c3ccccc31)CCC2 | 71.2* | 4.5 | 115.9 | -8.6 | 18.9 | 11.7 | -8.9
Cc1cc(C(=O)Nc2ccc(Nc3ccccc3)cc2)ccc1[N+](=O)[O-] | 63.9* | -2.3 | 674.3 | 8.9 | 1.3 | 9.9 | -3.1
COc1ccccc1C(=O)Nc1c(C(=O)N(CCN(C)C)Cc2ccco2)oc2ccccc12 | 65.8* | -2.0 | 387.2 | 21.7 | 6.8 | -2.1 | 1.9
COc1ccc(-c2cc([C@H]3[C@H]4C=CC[C@@H](C)[C@@H]4C(=O)N3Cc3ccccc3)ccc2F)cc1 | 57.3* | 1.9 | 353.1 | 26.8 | -0.8 | 6.8 | -14.5
COc1cc(-n2c(C)nc3cc(C(=O)N4CCCN(C(C)=O)CC4)ccc32)cc(OC)c1OC | / | / | / | / | / | 4.6 | /
CC(=O)c1c(C)[nH]c(C(=O)Nc2ccc(C)c(S(=O)(=O)N(C)C)c2)c1C | -6.1 | -0.6 | 629.9 | 1.2 | 3.2 | 5.7 | /
COc1ccc(OC)c(C(=O)NC(CC(N)=O)c2ccc(N3CCN(c4ccccc4)CC3)c([N+](=O)[O-])c2)c1 (configuration not stated) | -6.3 | -1.5 | 211.2 | -4.1 | -0.1 | 5.0 | /
COC(=O)[C@]12C[C@H](CC(=O)N3CCCCC3)C(=O)N(CCC3=CCCCC3)C1=C[C@H](C(C)C)O[C@@H]2C1CC1 | / | / | / | / | / | -1.5 | /
CCN(CC)c1ccc(Nc2nc(N3CCOCC3)c3ccccc3n2)cc1 | 0.1 | 0.1 | 157.5 | 7.1 | 28.8 | 3.4 | /
Cc1ccc(-n2c(SCC(=O)Nc3ccccc3-c3ccccc3)nnc2-c2ccccc2)cc1 | / | / | / | / | / | 4.9 | /
COC(=O)[C@]12C[C@H](CC(=O)N3CCOCC3)C(=O)N(Cc3cccc4ccccc34)C1=C[C@H](COCc1ccccc1)O[C@@H]2C | / | / | / | / | / | 7.5 | /
Cc1ccc(NC(=O)CSc2nc(=O)n(Cc3ccncc3)c3c2CCC3)c(C)c1 | 58.6* | 15.8 | 206.2 | -2.5 | 2.2 | -2.0 | -3.5
SMILES | Exocytosis inh | V-ATPase pHluor | T cell HTS | B2AR ag | MPTP block | rCAG binder | Granule exo CP1
O=C(CCS(=O)(=O)c1ccccc1)Nc1cc(Cl)ccc1F | / | / | / | / | / | 1.0 | /
COc1ccc(C(=O)C2CCCN(Cc3c(F)ccc(F)c3F)C2)c(OC)c1 (configuration not stated) | 4.3 | 0.3 | 173.6 | -5.2 | 0.2 | -9.7 | /
N#Cc1cccc(CN2CCCN(Cc3ccc(F)cc3)S2(=O)=O)c1 | 85.1* | 6.8 | 271.7 | 1.4 | 0.4 | 0.4 | -5.7
COc1cccc(CC(=O)O[C@@H]2CCC[C@@]3(C(=O)N(Cc4ccccc4)c4ccccc43)[C@H]2NC(=O)CCc2ccccc2)c1 | / | / | / | / | / | 8.7 | /
O=C(NCCN1CCC(Cc2ccccc2)CC1)C1CCCN(S(=O)(=O)c2ccc(Cl)s2)C1 (configuration not stated) | / | / | / | / | / | 2.1 | /
Nn1c(SCC(=O)N2c3ccccc3Sc3ccc(Cl)cc32)nnc1-c1n[nH]c2c1CCC2 | / | / | / | / | / | 8.3 | /
COc1cccc(N2CCc3c(C)nc4ccc(Cl)cc4c32)c1 | 81.5* | 2.5 | 236.4 | 8.1 | -1.2 | 9.3 | -7.3
CCOC(=O)C1(CCOc2ccccc2)CCN(Cc2ccc(O)c(OCC)c2)CC1 | 80.9* | 0.1 | 204.4 | 11.7 | 16.5 | -10.6 | -3.3
CCNCC(=O)N1c2ccccc2CCc2ccc(NC(=O)OCC)cc21 | 57.0* | 3.6 | 183.5 | -0.5 | 0.0 | / | -14.2
CN(CC(=O)NCCc1ccc(F)cc1)Cc1ccc(Br)cc1 | 69.8* | 4.0 | 222.2 | -1.9 | 2.4 | 5.5 | -13.3
CCOc1ccc(-n2c(SCC(=O)Nc3ccc(OCc4ccccc4)cc3)nnc2-c2ccc(Cl)cc2)cc1 | / | / | / | / | / | 6.9 | /
O=C(NC1CC1c1ccccc1)N1CCC(c2nc3ccc(Cl)cc3[nH]2)CC1 (configuration not stated) | / | / | / | / | / | 3.5 | /
Cc1ccc(N2C(=O)CC(Sc3cccs3)C2=O)cc1 (configuration not stated) | 86.4* | -1.9 | 139.8 | 2.4 | 2.5 | -2.2 | -8.3
O=C(NCCSCc1c(F)cccc1Cl)Nc1ccccc1 | 20.1 | -1.3 | 398.7 | -12.1 | 1.0 | / | /
Cc1cccc(S(=O)(=O)Nc2ccc(S(=O)(=O)Nc3nccs3)cc2)c1 | 60.9* | 4.2 | 278.5 | -15.9 | -2.0 | 5.6 | -15.5
COc1ccccc1NC(=O)Nc1nc(C(N)Cc2ccc(Cl)cc2)cs1 (configuration not stated) | -0.4 | / | / | / | 3.0 | 16.0 | /
CC(C)NC(=O)c1ccccc1NS(=O)(=O)c1ccc(Br)s1 | 59.3* | 4.0 | / | 11.9 | 5.3 | 18.8 | -12.8
CC1=NN(C(N)=S)C(=O)C1N=Nc1ccc(Cl)cc1 (configuration not stated) | -2.1 | 1.5 | 290.2 | -6.2 | 2.6 | 3.9 | /
COc1ccc(N(CC(=O)NCCSCc2ccc(Cl)cc2)S(C)(=O)=O)cc1Cl | 66.8* | 0.7 | 153.5 | -2.5 | 1.1 | 2.2 | -0.3
Fc1cccc(Cc2c(-c3ccco3)nc3ccc(Cl)cn23)c1 | 57.6* | / | / | / | -2.5 | / | -10.6
